ANO1 block: mouse TMEM16A channel inhibition, primary screen; Q8BHY3; HEK293 TMEM16A/YFP iodide influx fluorescence, ionomycin; normalized B-score (activity score, 25-100; higher = stronger inhibition) at 10 µM; 310,000 tested, 1.2% active;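 active = ratio plate-corrected score three or more library SD toward inhibition, starting fluorescence score within five deviations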;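 also: score derived from kinetic fluorescence span divided by baseline fluorescence per well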
ANO1 activ: mouse TMEM16A channel activation, primary screen | Q8BHY3 | HEK293 TMEM16A/YFP-H148Q/I152L, iodide quench fluorescence; hits give low values | B-score at 10 µM | 340,000 tested, 0.3% active | AID 623877;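 active = fluorescence-ratio B-score plate-corrected deviation score at least 3 library SD below zero, with starting fluorescence score within 5 deviations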;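 also: channel opened by trigger with iodide after compound preincubation; score built on the fluorescence ratio of max minus min over baseline; more negative score means more quench and so TMEM16A activation or potentiation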
TAAR1 ag: human TAAR1 agonism; CHO RD-HGA16 TAAR1, Fluo-8 calcium fluorescence; vehicle wells 0%, saturating PEA agonist 100%; activation, % at 3 µM; 360,000 tested, 0.99% active;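 active = activation above the mean activation of all test compounds in the run plus 3 SD, cut at about 38% in these data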
Target sequence (Q96RJ0 whole entry, looked up): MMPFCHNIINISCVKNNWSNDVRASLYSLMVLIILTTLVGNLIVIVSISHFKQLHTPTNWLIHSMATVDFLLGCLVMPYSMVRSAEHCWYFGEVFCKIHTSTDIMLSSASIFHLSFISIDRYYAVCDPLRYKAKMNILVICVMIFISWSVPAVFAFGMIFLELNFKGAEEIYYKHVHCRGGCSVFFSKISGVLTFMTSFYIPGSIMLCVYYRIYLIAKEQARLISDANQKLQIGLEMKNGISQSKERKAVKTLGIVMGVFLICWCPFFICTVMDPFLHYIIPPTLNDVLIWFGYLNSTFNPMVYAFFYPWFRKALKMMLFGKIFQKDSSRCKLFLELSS
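Assay system – CHO-derived RD-HGA16 cells with stable Gα16 and human TAAR1 · Compound dosing – one-point dosing at 3 µM (nominal) · Incubation – 17-24 h seeding, 75 min 37 °C dye, 30 min RT · Measured by – kinetic Fluo-8 calcium fluorescence · Control set – DMSO vehicle as 0%, PEA at EC100 as 100% · Repeats – single well for each compound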
TAAR1 antag: human TAAR1 antagonism. Q96RJ0. CHO RD-HGA16 TAAR1, Fluo-8 calcium fluorescence, antagonist. inhibition, % at 3 µM. 360,000 tested, 1.5% active. AID 624466;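 active = inhibition above a per-plate cutoff, the mean inhibition of test compounds on that plate plus 3 SD, cut at about 49% in these data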
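Test system – hTAAR1-expressing CHO RD-HGA16 cells, Gα16-coupled · Reagent – β-PEA at EC80 concentration, post-compound challenge · Compound dosing – 3 µM, single point · Timing – 140 s kinetic read after compound, 140 s after agonist · Detection – Fluo-8 intracellular calcium dye fluorescence, real-time kinetic reads · Control set – DMSO and EC80 PEA controls · Repeats – n of 1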
CRFBP-R2 agonist: CRF-BP/CRF-R2 complex agonism | HEK293 CRF-R2/CRF-BP, calcium dye fluorescence (FLIPR); percent of saturating CRF peptide response | activation, % at 13.2 µM | 350,000 tested, 0.46% active;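 active = activation of at least 50%, plus an integration ratio under a set limit after plate pattern correction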
CRFBP-R2 block: blocks CRF-induced signaling of the CRF-BP/CRF-R2 complex | inhibition, % at 11.8 µM | 350,000 tested, 0.59% active | HEK293 CRF-R2/CRF-BP, CRF-induced calcium fluorescence;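 active = inhibition of the ligand-induced calcium signal above about 50% at the single tested concentration, limit read from the data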
A number is an active result; i = inactive; nt = no result given. Rows were chosen to be rich in hits. Some 3.9% of all compounds tested hit in one or more screens of this group.

SMILES	ANO1 block	ANO1 activ	TAAR1 ag	TAAR1 antag	CRFBP-R2 agonist	CRFBP-R2 block
CCOc1ccccc1C(=O)OCC(=O)NCC1CCCO1 (configuration not stated)	nt	i	i	i	i	108
CCC1CCCCN1C(=O)CCS(=O)(=O)c1ccc2c(c1)CCN2C(C)=O (configuration not stated)	i	i	i	i	i	i
CC1(C)c2[nH]c3ccccc3c2C[C@@H]2C(=O)N(Cc3ccccc3Cl)C(=O)N21	i	i	i	49.1	i	i
COc1c(Cl)cc(Cl)cc1CNc1ccc(S(N)(=O)=O)cc1	i	i	i	i	i	58
Cc1cc(O)ccc1Nc1nc(-c2cccs2)cs1	i	i	i	i	i	i
COc1c(C)cccc1C(=O)Nc1ccc(N2CCN(C(=O)c3ccccc3C)CC2)cc1	i	i	i	55	i	i
CC(C)(C)n1nnnc1C(c1ccccc1)N1CCc2ccccc2C1 (configuration not stated)	i	i	nt	nt	i	i
C=CCNc1nc2ccccc2nc1NS(=O)(=O)c1ccc(Br)cc1	25	nt	i	i	i	i
C=CCn1c(SCC(=O)NCc2ccc3c(c2)OCO3)nc2scc(-c3ccc(F)cc3)c2c1=O	i	i	i	i	i	i
CC(C)C[C@H]1CN([C@@H](Cc2ccccc2)CN2CCC[C@H]2CN2C(=O)C(=O)NC[C@@H]2Cc2ccccc2)C(=O)C(=O)N1CCc1ccccc1	nt	nt	i	i	nt	nt
CCOc1ccccc1N1Cc2ccccc2C1	i	-5.5	i	i	i	i
O=C(NCCCC(=O)N1CCCCC1)c1ccc(Cl)cc1	i	i	i	i	i	i
Cc1cc(C)c(CN2CCC(N3CCC(C(=O)NCC4CCCO4)CC3)CC2)cc1C (configuration not stated)	i	i	i	i	i	i
COc1cccc(C2C=C(c3ccc(Br)s3)Nc3ncnn32)c1OC (configuration not stated)	i	i	nt	nt	106	i
CSc1ccc(CN2CCC(C)(Oc3ccccc3)C2)cc1 (configuration not stated)	nt	nt	i	i	nt	nt
COCCNC(=O)/C(C#N)=C/c1ccc(N2CCOCC2)o1	i	i	i	i	i	i
Cc1ccc(NC(=O)c2cc(S(=O)(=O)N3CCOCC3)cn2C)cc1Cl	i	i	i	i	i	i
CC(=O)C1=C(O)C(=O)N(c2nccs2)C1c1ccccc1 (configuration not stated)	i	i	i	i	i	94.4
CNC(=O)C1(C(F)(F)F)C/C(=C\CCO)CCCO1 (configuration not stated)	i	i	i	i	i	i
CCc1noc(C)c1C(=O)NNC(=O)COc1ccccc1C	nt	i	i	i	i	i
O=C1CN(C(=O)CSc2nc3ccccc3n2CCc2ccccc2)c2ccccc2N1	i	i	i	i	i	i
Cc1ccc(C(C)C)c(OCCn2c(=O)oc3ccccc32)c1	i	i	i	72.2	i	i
CC(C)c1c(C(=O)N/N=C/C=C/c2ccccc2)nnn1-c1nonc1N	i	i	42	i	i	i
Cc1ccc(S(=O)(=O)/N=C2/NC(=O)/C(=C/c3ccccc3)S2)cc1	100	i	i	i	i	114.6
CC1CC(C#N)N(N(C)C)C1=C(C#N)C#N (configuration not stated)	i	i	i	i	i	i
SMILES	ANO1 block	ANO1 activ	TAAR1 ag	TAAR1 antag	CRFBP-R2 agonist	CRFBP-R2 block
CCn1c(SCC(=O)Nc2ccc3c(c2)OCO3)nc2c(c1=O)SC(C)C2 (configuration not stated)	i	i	i	i	i	i
CCOC(=O)C1=C(COC(=O)c2ccccc2OC)NC(=O)NC1C (configuration not stated)	nt	i	i	48.8	i	i
O=C(N[C@H](C(=O)N1CCC[C@H]1C(=O)NCCc1ccccc1Cl)c1ccccc1)c1ccc(Cl)cc1Cl	nt	nt	i	i	nt	nt
COc1ccc(Nc2cc3n(c(=O)n2)CCc2cc(OC)c(OC)cc2-3)cc1	i	i	i	i	i	i
CCCCCn1nc(C)c(/C=N\NC(=O)c2cc(C)oc2C)c1C	i	i	i	i	107	i
c1ccc(-c2noc(CSc3nnnn3-c3ccccc3)n2)cc1	i	i	i	i	i	i
COc1cccc(CNC(=O)[C@@H]2CCCN2C(=O)[C@@H]2CCCN2C(=O)c2ccc(Cl)cc2)c1	nt	nt	i	i	nt	nt
CC(=O)Nc1ccc(NC(=O)C2CCCCN2S(=O)(=O)c2ccc(C(C)(C)C)cc2)cc1 (configuration not stated)	i	i	i	54.9	i	i
CC(=O)Nc1ccccc1OCC(=O)c1cc(C)n(Cc2cccs2)c1C	100	i	i	i	161	i
CS(=O)(=O)N(CC(=O)N1CCCC1)c1ccc(Cl)cc1	i	i	i	i	i	i
COc1ccccc1-c1c(NC(=O)C(C)C)n(C)c2ccccc2c1=O	i	i	i	i	i	106
C[C@H](NC(=O)c1nc[nH]c1C(=O)NC1CCN(C(=O)OC(C)(C)C)CC1)C(=O)OCc1ccccc1	i	i	i	56.5	i	i
Cc1ccccc1OCC(=O)Nc1ccc(N2CCN(C(=O)c3ccco3)CC2)cc1	i	i	i	60	i	i
CCOC(=O)c1ccc(-n2c(C)ccc2C)cc1	i	i	i	i	i	i
COc1ccccc1C1CCN(c2cc(O)ccc2[N+](=O)[O-])CC1	100	i	i	i	i	i
Cc1cc(/C=N/NC(=O)c2ccoc2C)cc(C)c1O	nt	nt	i	i	i	68
O=C(O)c1ccccc1-c1csc(-c2ccccc2)n1	i	i	i	i	i	i
N#C/C(=C(/O)COC(=O)c1ccc(C#N)cc1)c1nc2ccccc2s1	25	i	i	i	i	i
Cc1nn(C)c(C(=O)NN)c1Cl	i	i	i	i	i	i
COc1cccc2cc(-c3nnc(-c4ccccc4)o3)c(=O)oc12	i	i	i	i	i	90
CCOC(=O)c1cc2c(=O)n3ccccc3nc2n(Cc2ccco2)c1=NC(=O)c1ccc(OC)cc1	i	i	i	i	i	i
O=C(NCc1nnc(SCC(=O)N2CCCc3ccccc32)n1-c1ccccc1)c1cccc2ccccc12	i	i	i	50	i	i
COc1cc(OC)c(NS(=O)(=O)c2cccc(C(=O)OCC(=O)NCC3CCCO3)c2)cc1Cl (configuration not stated)	i	-7.8	i	i	i	i
O=[N+]([O-])c1cc(S(=O)(=O)N2CCCC2)ccc1O	i	i	i	i	i	i
COc1ccc(S(=O)(=O)NC2CCSc3ccccc32)cc1OC (configuration not stated)	i	i	i	i	i	i
O=C(O)C(c1ccccc1)N1C(=O)/C(=C\c2ccc(-c3ccccc3Cl)o2)SC1=S (configuration not stated)	i	i	i	i	91	i

High-throughput results: PubChem, several laboratories
